Experiment [1] relates to Staphylococcus aureus. The experiment in a line: Antimicrobial activity against Staphylococcus aureus clinical isolate after 24 hrs by broth dilution assay. The format is functional. The method in brief: (§1)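 Clinical isolates were tested by broth dilution using serial dilutions in chemically defined medium over 0.4 to 0.005 µmol/ml. Plates were incubated for 24 h at 35°. MIC was taken as the highest dilution that prevented visible growth.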

The next experiment deals with Candida albicans. The experiment in a line: Antifungal activity against Candida albicans clinical isolate at 0.4 umol/ml after 24 hrs by broth dilution assay. The format is functional, organism-based. The method in brief: as §1
In experiment [2] the test system is Pseudomonas aeruginosa. Kind of experiment: Antimicrobial activity against Pseudomonas aeruginosa clinical isolate after 24 hrs by broth dilution assay. The format is functional. An outline of the steps:
as §1
A general note: In broth dilution the organism is exposed to a series of concentrations in liquid medium.

The subject of experiment [3] is Trichophyton mentagrophytes. Kind of experiment: Antifungal activity against Trichophyton mentagrophytes clinical isolate at 0.4 umol/ml after 48 hrs by broth dilution assay. The format is functional, organism-based. An outline of the steps:
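The clinical dermatophyte isolate was tested by broth dilution using serial dilutions in chemically defined medium over 0.4 to 0.005 µmol/ml. Inhibition was read after 48 h at 30°. MIC was the highest dilution with no visible growth.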

Experiment [4] has as its system Escherichia coli. Kind of experiment: Antimicrobial activity against Escherichia coli clinical isolate after 24 hrs by broth dilution assay. The format is functional. An outline of the steps:
as §1

Experiment [5] has as its system Staphylococcus aureus. The experiment in a line: Antimicrobial activity against Staphylococcus aureus clinical isolate up to 0.4 umol/ml after 24 hrs by broth dilution assay. The format is functional, organism-based. The method in brief:
(§2)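 Clinical isolate tested by broth dilution in chemically defined medium. Serial dilutions span 0.4 to 0.005 μmol/ml. Incubation is 24 h at 35°. MIC is taken as the highest dilution of compound that prevents visible growth.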

In experiment [6] the test system is Escherichia coli. The experiment in a line: Antimicrobial activity against Escherichia coli clinical isolate up to at 0.4 umol/ml after 24 hrs by broth dilution assay. The format is functional, organism-based. The method in brief: as §2
The test system of experiment [7] is Pseudomonas aeruginosa. The experiment in a line: Antimicrobial activity against Pseudomonas aeruginosa clinical isolate up to 0.4 umol/ml after 24 hrs by broth dilution assay. The format is functional, organism-based. An outline of the steps:
as §2

Values after ≈ are worked out from the molar mass of the structure shown. Active and inactive are the calls of the source. The calls are words filed in the database; no cut-off is given here.

As usually defined, the MIC is the lowest concentration that inhibits growth of the organism. `[N-]=[N+]=C1C(=O)NC(=O)NC1O` (stereo unspecified): the minimal inhibitory concentration (MIC) against Staphylococcus aureus [1] came to 20 µM (≈ 3.12 µg/mL); against Pseudomonas aeruginosa [2], 20 µM (≈ 3.12 µg/mL); against Escherichia coli [4], 10 µM (≈ 1.56 µg/mL). Further, the outcome (in the experiment on Candida albicans; in experiment [3]) was inactive.
Take `CCOC(=O)[C@H]1O[C@@H](n2cc([N+](=O)[O-])c(=O)[nH]c2=O)[C@H](O)[C@@H]1O`: the result in the experiment on Staphylococcus aureus [5], in the experiment on Escherichia coli [6] and with Pseudomonas aeruginosa [7] was inactive.
Consider `Cc1[nH]c(=O)[nH]c(=O)c1[N+](=O)[O-]`, for which the result with Staphylococcus aureus [5], in the experiment with Escherichia coli [6] and in the experiment on Pseudomonas aeruginosa [7] was inactive.
`O=C1NCC([N+](=O)[O-])C(=O)N1` (stereo unspecified): the outcome in the experiment with Staphylococcus aureus [5], in the experiment on Escherichia coli [6] and with Pseudomonas aeruginosa [7] was inactive.
Regarding `O=C1NC(=O)N(c2ccc([N+](=O)[O-])cc2)CC1[N+](=O)[O-]` (stereo unspecified), the result in the experiment on Staphylococcus aureus [5], with Escherichia coli [6] and in the experiment on Pseudomonas aeruginosa [7] was inactive.
Turning to `[N-]=[N+]=C1C=NC(=O)NC1=O`, the results for the MIC against Staphylococcus aureus [1], against Pseudomonas aeruginosa [2] and with Escherichia coli [4] were 10 µM (≈ 1.38 µg/mL), 40 µM (≈ 5.52 µg/mL) and 20 µM (≈ 2.76 µg/mL), respectively. Further, the result (in the experiment on Candida albicans; in experiment [3]) was inactive.
On to `CCOC(=O)[C@H]1O[C@@H](N2CC([N+](=O)[O-])C(=O)NC2=O)[C@H](O)[C@@H]1O` (stereo partly specified), for which the outcome with Staphylococcus aureus [5], in the experiment with Escherichia coli [6] and in the experiment on Pseudomonas aeruginosa [7] was inactive.
Turning to `CC1NC(=O)NC(=O)C1[N+](=O)[O-]` (stereo unspecified), the result in the experiment with Staphylococcus aureus [5], in the experiment with Escherichia coli [6] and in the experiment with Pseudomonas aeruginosa [7] was inactive.
In the case of `O=c1[nH]c(=O)n(-c2ccc([N+](=O)[O-])cc2)cc1[N+](=O)[O-]`, the outcome in the experiment with Staphylococcus aureus [5], with Escherichia coli [6] and in the experiment with Pseudomonas aeruginosa [7] was inactive.

These data come from ChEMBL document CHEMBL3272276, “Synthesis and antimicrobial evaluation of substituted 5,6-dihydro-5-nitrouracils” (1976).
